Measured values as given in ChEMBL document CHEMBL1127845, “Synthesis and antitumor activity of novel 6-alkyl-6-demethylmitomycins” (J Med Chem, 1994).

Legend:
HeLa = assay: In vitro anticellular activity against HeLa S3 cells; format: functional, cell-based; conditions: Homo sapiens
Outline: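 HeLa S3 cells seeded in 96-well plates on day 0, then exposed to compound for 1 h on day 1. Anticellular activity determined by a previously described method.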

CCRF S-180 [1] = assay: Optimal dose against sarcoma 180 tumor in ddY mice; format: functional, Mus musculus
Outline: (§1)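 Sarcoma 180 cells implanted subcutaneously in the axillary region of ddY mice on day 0. Compounds given intravenously on day 1. Tumor volume determined by a previously described method and expressed as treated/control. ED50 is the dose giving 50% inhibition of tumor growth, taken from the dose–response curve. Optimal dose also recorded.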

CCRF S-180 [2] = assay: Treated versus control value of tumor volume was measured in ddY mice; format: functional, Mus musculus; outline: as §1
CCRF S-180 [3] = assay: Effective dose that gave 50 percent inhibition of sarcoma 180 tumor growth in ddY mice; format: functional; conditions: Mus musculus; outline: as §1

SMILES | IC50 (HeLa) [nM] | OD (CCRF S-180 [1]) [mg/kg] | T/C (CCRF S-180 [2]) | ED50 (CCRF S-180 [3]) [mg/kg]
CCCCCC1=C(OC)C(=O)C2=C(C1=O)N1C[C@H]3[C@H](N3C)[C@]1(O)[C@H]2COC(N)=O (stereo partly specified) | 3100 | 20 | 0.79 | –
C=CCC1=C(N)C(=O)C2=C(C1=O)N1C[C@@H]3N[C@@H]3[C@]1(OC)[C@@H]2COC(N)=O | 10000 | – | – | –
CCCCCCCCCCCCCCCCCCCC1=C(OC)C(=O)C2=C(C1=O)N1C[C@@H]3N[C@@H]3[C@]1(OC)[C@@H]2COC(N)=O [6-DEMETHYL-6-N-NONADECYLMITOMYCIN A] | 7300 | 46 | 0.69 | –
CCCCCCCCCCCC1=C(OC)C(=O)C2=C(C1=O)N1C[C@@H]3N[C@@H]3[C@]1(OC)[C@@H]2COC(N)=O [6-DEMETHYL-6-N-UNDECYLMITOMYCIN A] | 640 | 20 | 0.8 | –
CO[C@@]12[C@H](COC(N)=O)C3=C(C(=O)C(C)=C(N)C3=O)N1C[C@@H]1N[C@@H]12 [MITOMYCIN] | 590 | 6 | 0.26 | 1.7
CCCCCCCCCCCC1=C(N)C(=O)C2=C(C1=O)N1C[C@@H]3N[C@@H]3[C@]1(OC)[C@@H]2COC(N)=O | > 10000 | – | – | –
CCCCCC1=C(OC)C(=O)C2=C(C1=O)N1C[C@@H]3N[C@@H]3[C@]1(OC)[C@@H]2COC(N)=O [6-DEMETHYL-6-N-PENTYLMITOMYCIN A] | 87 | 30 | 0.37 | 19
CCC1=C(N)C(=O)C2=C(C1=O)N1C[C@H]3[C@H](N3C)[C@]1(OC)[C@@H]2COC(N)=O (stereo partly specified) | – | 46 | 1.02 | –
CO[C@@]12[C@H](COC(N)=O)C3=C(C(=O)C(Cc4ccccc4)=C(N)C3=O)N1C[C@@H]1N[C@@H]12 | > 10000 | – | – | –
CCCCCCCCCCCCCCCCCCCC1=C(N)C(=O)C2=C(C1=O)N1C[C@@H]3N[C@@H]3[C@]1(OC)[C@@H]2COC(N)=O | 9000 | – | – | –
COC1=C(C)C(=O)C2=C(C1=O)[C@@H](COC(N)=O)[C@@]1(OC)[C@H]3N[C@H]3CN21 [MITOMYCIN A] | – | 1.8 | 0.2 | 1.3
COC1=C(Cc2ccccc2)C(=O)C2=C(C1=O)[C@H](COC(N)=O)[C@@]1(O)[C@@H]3[C@H](CN21)N3C (stereo partly specified) [6-BENZYL-6-DEMETHYLMITOMYCIN B] | 520 | 46 | 0.41 | 37
CCCCCC1=C(N)C(=O)C2=C(C1=O)N1C[C@@H]3N[C@@H]3[C@]1(OC)[C@@H]2COC(N)=O | > 10000 | – | – | –
COC1=C(Cc2ccccc2)C(=O)C2=C(C1=O)[C@@H](COC(N)=O)[C@@]1(OC)[C@H]3N[C@H]3CN21 | 63 | 30 | 0.43 | 23
CO[C@@]12[C@H](COC(N)=O)C3=C(C(=O)C(CC(C)C)=C(N)C3=O)N1C[C@@H]1N[C@@H]12 | > 10000 | 46 | 0.78 | –
CCC1=C(N)C(=O)C2=C(C1=O)N1C[C@H]3[C@H](N3C)[C@]1(O)[C@H]2COC(N)=O (stereo partly specified) | > 10000 | 20 | 0.8 | –
CCC1=C(N)C(=O)C2=C(C1=O)N1C[C@@H]3N[C@@H]3[C@]1(OC)[C@@H]2COC(N)=O.ClC(Cl)Cl | > 10000 | 46 | 0.42 | 38
CCC1=C(OC)C(=O)C2=C(C1=O)N1C[C@@H]3N[C@@H]3[C@]1(OC)[C@@H]2COC(N)=O [6-DEMETHYL-6-ETHYLMITOMYCIN A] | 17 | 7.4 | 0.1 | 2.8
COC1=C(CC(C)C)C(=O)C2=C(C1=O)[C@H](COC(N)=O)[C@@]1(O)[C@@H]3[C@H](CN21)N3C (stereo partly specified) [6-DEMETHYL-6-(2-METHYLPROPYL)MITOMYCIN B] | 6100 | 20 | 0.71 | –
COC1=C(CC(C)C)C(=O)C2=C(C1=O)[C@@H](COC(N)=O)[C@@]1(OC)[C@H]3N[C@H]3CN21 | 200 | – | – | –
CCC1=C(OC)C(=O)C2=C(C1=O)N1C[C@H]3[C@H](N3C)[C@]1(O)[C@H]2COC(N)=O (stereo partly specified) | 300 | 30 | 0.39 | 14
CO[C@@]12[C@H](COC(N)=O)C3=C(C(=O)C(CC[N+](=O)[O-])=C(N)C3=O)N1C[C@@H]1N[C@@H]12 | 1500 | 15 | 0.44 | 8
